ChEMBL document CHEMBL1152875, “Synthesis and optimization of arylsulfonylpiperazines as a novel class of inhibitors of 11 beta-hydroxysteroid dehydrogenase type 1 (11 beta-HSD1)” (Bioorg Med Chem Lett, 2009)
≈ marks a conversion by molar mass, not a printed value.

Columns and labels:
[1] = Metabolic stability in rat liver S9 fraction assessed as compound remaining after 60 mins; type: ADME, subcellular; settings: read-out: Activity
[2] = Clearance in rat; type: ADME, organism-based; settings: in vivo
[3] = molecular target: Cytochrome P450 3A4 (Homo sapiens, UniProt P08684)
[4] = Oral bioavailability in rat; type: ADME, organism-based; settings: in vivo
[5] = molecular target: Voltage-gated inwardly rectifying potassium channel KCNH2 (Homo sapiens, UniProt Q12809)
[6] = Solubility at pH 5.0; type: physicochemical; settings: buffer
[7] = AUC in rat at 2 mg/kg, po; type: ADME, organism-based; set-up: dose 2 mg/kg, route oral; settings: plasma
[8] = Drug level in mesenteric fat tissue of cynomolgus monkey at 2 mg/kg, po after 2 hrs; type: ADME, organism-based, Macaca fascicularis, Adipose tissue; set-up: dose 2 mg/kg, route oral; settings: read-out: Drug uptake
How it was run: (§1)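 Cynomolgus monkeys were given single oral doses of 0.4, 2 or 10 mg/kg in 1% methylcellulose plus 1% Tween 80 in sterile water, with 3 animals per dose group and a vehicle group of 4. Plasma and mesenteric fat were collected 2 h post-dose. Compound level in each matrix was measured by LC/MS/MS.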

[9] = Plasma concentration in cynomolgus monkey at 2 mg/kg, po after 2 hrs; type: ADME, organism-based, Macaca fascicularis; set-up: dose 2 mg/kg, route oral; how it was run: as §1
[10] = Plasma concentration in cynomolgus monkey at 10 mg/kg, po after 2 hrs; type: ADME, organism-based, Macaca fascicularis; set-up: dose 10 mg/kg, route oral; how it was run: as §1
[11] = Drug level in mesenteric fat tissue of cynomolgus monkey at 10 mg/kg, po after 2 hrs; type: ADME, organism-based, Macaca fascicularis, Adipose tissue; set-up: dose 10 mg/kg, route oral; settings: read-out: Drug uptake; how it was run: as §1
[12] = Drug level in mesenteric fat tissue of cynomolgus monkey at 0.4 mg/kg, po after 2 hrs; type: ADME, organism-based, Macaca fascicularis, Adipose tissue; set-up: dose 0.4 mg/kg, route oral; settings: read-out: Drug uptake; how it was run: as §1
[13] = Plasma concentration in cynomolgus monkey at 0.4 mg/kg, po after 2 hrs; type: ADME, organism-based, Macaca fascicularis; set-up: dose 0.4 mg/kg, route oral; how it was run: as §1

Chain of Voltage-gated inwardly rectifying potassium channel KCNH2 (Q12809 whole entry): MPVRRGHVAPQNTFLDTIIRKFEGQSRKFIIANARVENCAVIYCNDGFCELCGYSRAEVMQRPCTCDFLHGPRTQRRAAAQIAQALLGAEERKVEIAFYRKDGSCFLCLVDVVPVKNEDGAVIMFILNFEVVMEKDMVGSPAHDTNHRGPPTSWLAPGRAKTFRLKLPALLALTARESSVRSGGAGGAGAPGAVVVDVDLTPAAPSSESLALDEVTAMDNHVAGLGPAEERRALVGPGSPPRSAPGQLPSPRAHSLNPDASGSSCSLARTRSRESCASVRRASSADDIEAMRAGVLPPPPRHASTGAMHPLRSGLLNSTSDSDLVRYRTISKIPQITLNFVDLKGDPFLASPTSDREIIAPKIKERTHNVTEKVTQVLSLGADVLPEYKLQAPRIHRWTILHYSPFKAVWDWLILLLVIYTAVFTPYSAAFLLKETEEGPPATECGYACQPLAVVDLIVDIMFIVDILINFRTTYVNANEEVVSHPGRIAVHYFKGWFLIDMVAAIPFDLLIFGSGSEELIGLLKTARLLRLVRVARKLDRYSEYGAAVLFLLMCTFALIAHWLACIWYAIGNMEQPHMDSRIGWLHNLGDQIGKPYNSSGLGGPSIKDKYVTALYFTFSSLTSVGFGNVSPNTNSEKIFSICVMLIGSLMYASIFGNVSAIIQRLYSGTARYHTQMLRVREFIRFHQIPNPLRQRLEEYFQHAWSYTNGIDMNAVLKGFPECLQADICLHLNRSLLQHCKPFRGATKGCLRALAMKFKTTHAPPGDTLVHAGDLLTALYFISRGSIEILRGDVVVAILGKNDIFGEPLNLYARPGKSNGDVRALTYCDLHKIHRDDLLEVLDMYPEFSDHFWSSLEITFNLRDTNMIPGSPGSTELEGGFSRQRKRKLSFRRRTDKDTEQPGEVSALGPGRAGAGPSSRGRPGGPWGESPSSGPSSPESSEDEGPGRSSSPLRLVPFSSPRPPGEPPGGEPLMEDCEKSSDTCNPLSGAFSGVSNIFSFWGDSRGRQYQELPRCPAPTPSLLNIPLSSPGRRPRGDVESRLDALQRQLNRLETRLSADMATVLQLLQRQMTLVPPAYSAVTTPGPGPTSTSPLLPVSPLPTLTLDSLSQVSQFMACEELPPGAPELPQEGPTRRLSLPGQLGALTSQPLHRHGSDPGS
Chain of Cytochrome P450 3A4 (P08684 whole entry): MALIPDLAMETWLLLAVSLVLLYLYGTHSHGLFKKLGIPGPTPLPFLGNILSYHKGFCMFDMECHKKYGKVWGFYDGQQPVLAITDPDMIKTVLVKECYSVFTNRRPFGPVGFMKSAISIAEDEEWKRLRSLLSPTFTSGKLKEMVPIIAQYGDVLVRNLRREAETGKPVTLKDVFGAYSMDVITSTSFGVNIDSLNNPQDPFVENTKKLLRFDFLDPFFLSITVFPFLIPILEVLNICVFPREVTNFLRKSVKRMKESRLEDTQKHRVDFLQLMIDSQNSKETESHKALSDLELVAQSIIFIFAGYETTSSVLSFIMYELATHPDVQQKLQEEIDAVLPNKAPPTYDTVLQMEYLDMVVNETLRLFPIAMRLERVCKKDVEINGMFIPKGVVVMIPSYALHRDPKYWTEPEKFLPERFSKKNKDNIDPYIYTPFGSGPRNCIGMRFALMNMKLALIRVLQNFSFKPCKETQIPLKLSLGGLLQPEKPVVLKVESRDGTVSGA

| remaining at 1 h [1] [%] | solubility [6] [µg/mL] | Compound | other results |
| --- | --- | --- | --- |
| 61 |  | C[C@@H]1CN(CC2(c3cccnc3)CCC2)CCN1S(=O)(=O)c1ccc(C(C)(O)C(F)(F)F)cc1 (stereo not given in full) |  |
| 80 |  | C[C@@H]1CN(CC2(c3ccncc3)CC2)CCN1S(=O)(=O)c1ccc(C(C)(O)C(F)(F)F)cc1 (stereo not given in full) | clearance [2]: 35 mL/min/kg; IC50 [3]: 1700 nM; bioavailability [4]: 60%; IC50 [5]: 440 nM |
|  | 21.8 (≈ 54.3 µM) | C[C@@H]1CN(CCc2ccncc2)CCN1S(=O)(=O)c1ccc(C(C)(C)C)cc1 |  |
|  | 20.8 (≈ 51.8 µM) | CC(c1ccncc1)N1CCN(S(=O)(=O)c2ccc(C(C)(C)C)cc2)[C@H](C)C1 (stereo not given in full) |  |
| 43 |  | C[C@@H]1CN(CC2(c3ccncc3)CCCC2)CCN1S(=O)(=O)c1ccc(C(C)(O)C(F)(F)F)cc1 (stereo not given in full) |  |
| 28 |  | C[C@@H]1CN(CCc2ccccn2)CCN1S(=O)(=O)c1ccc(C(C)(O)C(F)(F)F)cc1 (stereo not given in full) |  |
| 67 |  | C[C@@H]1CN(CCc2cccnc2)CCN1S(=O)(=O)c1ccc(C(C)(O)C(F)(F)F)cc1 (stereo not given in full) |  |
|  | 1 (≈ 2.29 µM) | C[C@@H]1CN(Cc2ccnc3ccccc23)CCN1S(=O)(=O)c1ccc(C(C)(C)C)cc1 |  |
| 40 |  | C[C@@H]1CN(CC(F)(F)c2ccncc2)CCN1S(=O)(=O)c1ccc(C(C)(O)C(F)(F)F)cc1 (stereo not given in full) |  |
| 54 |  | C[C@@H]1CN(CC2(c3ccncc3)CCC2)CCN1S(=O)(=O)c1ccc(C(C)(O)C(F)(F)F)cc1 (stereo not given in full) |  |
|  | 1.8 (≈ 4.31 µM) | C[C@@H]1CN(c2ccc([N+](=O)[O-])cc2)CCN1S(=O)(=O)c1ccc(C(C)(C)C)cc1 |  |
|  | 18.1 (≈ 46.7 µM) | C[C@@H]1CN(Cc2ccncc2)CCN1S(=O)(=O)c1ccc(C(C)(C)C)cc1 |  |
| 50 |  | C[C@@H]1CN(CC2(c3cccnc3)CC2)CCN1S(=O)(=O)c1ccc(C(C)(O)C(F)(F)F)cc1 (stereo not given in full) |  |
| 46 |  | C[C@@H]1CN(CC(F)(F)c2cccnc2)CCN1S(=O)(=O)c1ccc(C(C)(O)C(F)(F)F)cc1 (stereo not given in full) |  |
|  | 39 (≈ 93.8 µM) | C[C@@H]1CN(CCCc2ccncc2)CCN1S(=O)(=O)c1ccc(C(C)(C)C)cc1 |  |
|  | 0.5 (≈ 1.24 µM) | CC(C)(C)c1ccc(S(=O)(=O)N2CCN(c3ccc([N+](=O)[O-])cc3)CC2)cc1 | AUC [7]: 29.8 ng·h/mL |
|  |  | C[C@@H]1CN(CC2(C(N)=O)CC2)CCN1S(=O)(=O)c1ccc([C@](C)(O)C(F)(F)F)cc1 | concentration at 2 h [8]: 2780 nM; concentration at 2 h [9]: 349 nM; concentration at 2 h [10]: 503 nM; concentration at 2 h [11]: 40700 nM; concentration at 2 h [12]: 105 nM; concentration at 2 h [13]: 29 nM; AUC [7]: 638 ng·h/mL |
| 59 |  | C[C@@H]1CN(CCc2ccncc2)CCN1S(=O)(=O)c1ccc(C(C)(O)C(F)(F)F)cc1 (stereo not given in full) |  |
| 60 |  | C[C@@H]1CN(CC2(c3cccnc3)CCCC2)CCN1S(=O)(=O)c1ccc(C(C)(O)C(F)(F)F)cc1 (stereo not given in full) |  |
